Data set [1] has as its target T1, human MDR1 (Pgp) (Homo sapiens, UniProt P08183). Nature of the data set: Concentration equilibrium transport assay in LLC-MDR1 cells. In kind it is cell-based. Conditions: 50 μM both chambers, 6 h, with/without tariquidar 0.5 μM.
For a further data set, the target named is murine Mdr1a (Pgp) (Mus musculus, UniProt P21447). The experiment in a line: Concentration equilibrium transport assay in LLC-Mdr1a cells. It is filed as cell-based. Conditions: 50 μM both chambers, 6 h, with/without tariquidar 0.5 μM.
For a further data set, the target named is human MRP1 (Homo sapiens, UniProt P33527). Nature of the data set: Concentration equilibrium transport assay in LLC-MRP1 cells. In kind it is cell-based. Conditions: 50 μM both chambers, 6 h, with/without MK571 50 μM. The essentials:
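LLC-PK1 transfected with MRP1, ≤13 passages, seeded at 0.3 × 10^6 cells/cm2 on polyester filters; assayed 5–7 days post-confluence in Opti-MEM after 1 h pre-incubation ± MK571 50 µM. Test compound 50 µM in both chambers; both sampled at 60, 120, 240, 360 min; 37°C, 5% CO2, 50 rpm; triplicate. Integrity: TEER, [14C]mannitol; calcein-AM 1 µM positive control.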

Data set [2] has as its system P-glycoprotein (Pgp) at the blood-brain barrier. Nature of the data set: Paired small-animal PET scans in rats before and after tariquidar.
For data set [3] the test system is unchanged.
Data set [4] in a line: Plasma protein binding by ultrafiltration. It is filed as in vitro ADME. As to conditions: rat plasma, n = 3.
A short description of data set [5]: Radio-HPLC analysis of radiolabelled metabolites in rat plasma and brain. Conditions: 40 min after injection.
The test system of data set [6] is multidrug resistance proteins (MRPs) at the murine BBB. Conditions: wild-type mice, MK571 20 mg/kg iv 30 min before scan.
Data set [7] addresses multidrug resistance proteins (MRPs) at the murine BBB (Mus musculus, UniProt O35379). Conditions: single 60-min PET scans, n = 4 each.
Data set [8] has as its system P-glycoprotein (Pgp) at the blood-brain barrier. As to conditions: naïve rats, 15 mg/kg; ref Kuntner et al. 2010; cited from earlier work.
Data set [9] addresses T1, human MDR1 (Pgp). Conditions: tariquidar 0.5 μM; ref Luna-Tortós et al. 2008; cited from earlier work.

Some results are limits rather than exact numbers.

T1 sequence (P08183 whole entry): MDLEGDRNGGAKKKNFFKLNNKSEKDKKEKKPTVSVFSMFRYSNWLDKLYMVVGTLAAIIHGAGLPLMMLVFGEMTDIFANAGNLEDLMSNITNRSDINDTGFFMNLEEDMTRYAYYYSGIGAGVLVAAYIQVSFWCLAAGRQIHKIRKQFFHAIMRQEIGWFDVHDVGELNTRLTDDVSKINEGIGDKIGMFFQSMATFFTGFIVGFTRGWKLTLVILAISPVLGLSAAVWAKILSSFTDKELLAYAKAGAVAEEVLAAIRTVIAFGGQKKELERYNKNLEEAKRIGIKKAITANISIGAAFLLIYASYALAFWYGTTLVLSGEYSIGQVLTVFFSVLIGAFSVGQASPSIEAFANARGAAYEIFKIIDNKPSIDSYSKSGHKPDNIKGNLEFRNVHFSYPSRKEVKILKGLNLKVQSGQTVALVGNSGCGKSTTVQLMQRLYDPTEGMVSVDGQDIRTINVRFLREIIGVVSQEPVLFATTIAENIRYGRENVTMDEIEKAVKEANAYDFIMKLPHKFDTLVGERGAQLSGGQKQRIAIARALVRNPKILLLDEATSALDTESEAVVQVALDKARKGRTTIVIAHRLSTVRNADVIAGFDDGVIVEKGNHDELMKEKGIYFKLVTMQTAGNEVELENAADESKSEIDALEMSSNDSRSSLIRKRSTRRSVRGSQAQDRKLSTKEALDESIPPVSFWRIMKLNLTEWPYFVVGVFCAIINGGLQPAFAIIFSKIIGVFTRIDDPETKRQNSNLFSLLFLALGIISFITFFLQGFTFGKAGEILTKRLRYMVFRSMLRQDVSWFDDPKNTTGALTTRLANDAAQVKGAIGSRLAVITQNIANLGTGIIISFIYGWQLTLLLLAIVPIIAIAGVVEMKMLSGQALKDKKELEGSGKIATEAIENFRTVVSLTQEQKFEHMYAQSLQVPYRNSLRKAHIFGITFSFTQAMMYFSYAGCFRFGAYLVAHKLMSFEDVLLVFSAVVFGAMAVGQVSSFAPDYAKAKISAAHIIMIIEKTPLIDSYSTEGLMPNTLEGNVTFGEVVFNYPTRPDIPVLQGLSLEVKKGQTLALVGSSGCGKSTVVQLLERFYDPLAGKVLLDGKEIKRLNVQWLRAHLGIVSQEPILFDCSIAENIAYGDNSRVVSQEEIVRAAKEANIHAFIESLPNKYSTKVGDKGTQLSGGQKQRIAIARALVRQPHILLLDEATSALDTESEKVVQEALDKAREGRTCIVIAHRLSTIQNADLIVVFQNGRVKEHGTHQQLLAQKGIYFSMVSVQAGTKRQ
multidrug resistance proteins (MRPs) at the murine BBB (Mus musculus, UniProt O35379), sequence (O35379 whole entry): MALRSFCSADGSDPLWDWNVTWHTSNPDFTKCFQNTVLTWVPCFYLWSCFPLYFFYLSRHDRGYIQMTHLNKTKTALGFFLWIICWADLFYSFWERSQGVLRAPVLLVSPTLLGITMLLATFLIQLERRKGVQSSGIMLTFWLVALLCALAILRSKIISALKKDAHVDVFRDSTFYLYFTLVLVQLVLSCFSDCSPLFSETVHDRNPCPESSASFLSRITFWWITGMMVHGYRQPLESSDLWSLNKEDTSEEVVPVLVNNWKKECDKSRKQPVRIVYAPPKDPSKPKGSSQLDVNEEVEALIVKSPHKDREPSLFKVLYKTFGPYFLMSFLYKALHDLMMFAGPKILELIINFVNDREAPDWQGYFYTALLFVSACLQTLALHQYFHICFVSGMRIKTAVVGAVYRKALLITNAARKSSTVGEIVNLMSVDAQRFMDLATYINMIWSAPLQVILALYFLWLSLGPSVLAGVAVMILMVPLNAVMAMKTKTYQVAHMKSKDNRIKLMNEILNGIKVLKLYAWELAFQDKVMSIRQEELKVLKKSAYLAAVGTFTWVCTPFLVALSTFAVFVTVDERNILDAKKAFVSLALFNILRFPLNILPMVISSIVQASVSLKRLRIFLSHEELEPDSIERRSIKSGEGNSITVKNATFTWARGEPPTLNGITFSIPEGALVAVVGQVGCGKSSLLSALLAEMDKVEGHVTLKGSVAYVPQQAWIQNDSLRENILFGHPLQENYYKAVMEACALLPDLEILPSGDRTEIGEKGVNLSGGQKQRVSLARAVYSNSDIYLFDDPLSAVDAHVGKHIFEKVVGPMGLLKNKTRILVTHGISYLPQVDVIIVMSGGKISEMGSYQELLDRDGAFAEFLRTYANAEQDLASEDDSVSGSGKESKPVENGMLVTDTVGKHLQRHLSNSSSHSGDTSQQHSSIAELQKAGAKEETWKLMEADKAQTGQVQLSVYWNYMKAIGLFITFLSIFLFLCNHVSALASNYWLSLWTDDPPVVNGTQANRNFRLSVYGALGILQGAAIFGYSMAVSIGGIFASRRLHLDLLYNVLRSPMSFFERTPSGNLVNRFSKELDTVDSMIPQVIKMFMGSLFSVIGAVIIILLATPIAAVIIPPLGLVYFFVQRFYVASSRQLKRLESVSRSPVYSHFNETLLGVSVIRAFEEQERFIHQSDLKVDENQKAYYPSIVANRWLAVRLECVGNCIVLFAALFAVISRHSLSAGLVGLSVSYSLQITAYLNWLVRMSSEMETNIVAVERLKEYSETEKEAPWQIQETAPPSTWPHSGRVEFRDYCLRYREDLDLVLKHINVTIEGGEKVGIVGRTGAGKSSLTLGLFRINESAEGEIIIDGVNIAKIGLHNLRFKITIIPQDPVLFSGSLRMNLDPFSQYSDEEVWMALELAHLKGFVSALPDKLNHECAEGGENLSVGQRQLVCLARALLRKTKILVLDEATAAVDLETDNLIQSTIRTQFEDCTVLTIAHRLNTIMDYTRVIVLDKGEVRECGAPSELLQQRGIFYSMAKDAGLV
murine Mdr1a (Pgp), sequence (P21447 whole entry): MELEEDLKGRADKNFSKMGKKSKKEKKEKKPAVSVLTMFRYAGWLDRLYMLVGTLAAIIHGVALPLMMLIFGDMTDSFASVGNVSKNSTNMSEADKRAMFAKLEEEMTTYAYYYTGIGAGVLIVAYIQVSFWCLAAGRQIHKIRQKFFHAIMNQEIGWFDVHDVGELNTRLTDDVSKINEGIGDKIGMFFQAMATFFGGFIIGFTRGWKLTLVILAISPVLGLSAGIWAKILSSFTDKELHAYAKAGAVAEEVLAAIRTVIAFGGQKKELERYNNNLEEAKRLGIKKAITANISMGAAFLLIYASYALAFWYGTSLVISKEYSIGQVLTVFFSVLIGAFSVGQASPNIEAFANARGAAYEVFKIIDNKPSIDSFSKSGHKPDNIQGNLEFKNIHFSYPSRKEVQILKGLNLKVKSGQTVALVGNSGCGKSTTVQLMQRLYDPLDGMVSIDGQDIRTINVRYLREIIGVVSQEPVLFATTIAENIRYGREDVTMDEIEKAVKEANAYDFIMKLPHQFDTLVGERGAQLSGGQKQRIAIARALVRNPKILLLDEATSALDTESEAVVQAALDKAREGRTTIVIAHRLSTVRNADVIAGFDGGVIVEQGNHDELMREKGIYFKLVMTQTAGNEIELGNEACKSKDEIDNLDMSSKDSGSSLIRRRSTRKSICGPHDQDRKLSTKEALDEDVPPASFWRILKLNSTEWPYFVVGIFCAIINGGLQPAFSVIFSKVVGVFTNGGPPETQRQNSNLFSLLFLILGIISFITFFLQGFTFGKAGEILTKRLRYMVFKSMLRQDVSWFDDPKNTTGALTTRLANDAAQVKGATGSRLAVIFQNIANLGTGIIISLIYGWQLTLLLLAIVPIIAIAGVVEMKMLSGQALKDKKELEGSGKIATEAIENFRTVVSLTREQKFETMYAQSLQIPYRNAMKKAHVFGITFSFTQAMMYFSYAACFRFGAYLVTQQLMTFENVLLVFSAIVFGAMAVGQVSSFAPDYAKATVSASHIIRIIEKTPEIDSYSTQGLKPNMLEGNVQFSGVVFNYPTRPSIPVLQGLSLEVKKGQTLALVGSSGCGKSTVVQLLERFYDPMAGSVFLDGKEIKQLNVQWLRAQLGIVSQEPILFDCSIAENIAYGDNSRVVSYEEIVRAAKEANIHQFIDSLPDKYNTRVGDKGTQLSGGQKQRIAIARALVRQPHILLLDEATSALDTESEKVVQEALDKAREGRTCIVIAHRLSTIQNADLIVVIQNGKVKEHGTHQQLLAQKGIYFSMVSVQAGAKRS

With `CCC1(c2ccccc2)C(=O)NC(=O)N(C)C1=O` (centres unmarked) [mephobarbital, methylphenobarbital], on human MDR1 (Pgp) [1], the “basolateral-to-apical transport by human MDR1” value is listed as “lack of active transport”. For the same molecule, at murine Mdr1a (Pgp), the “basolateral-to-apical transport by murine Mdr1a” value was “lack of active transport”. For the same molecule, the “basolateral-to-apical transport by human MRP1” value at human MRP1 is “lack of active transport”.

Regarding `CCC1(c2ccccc2)C(=O)NC(=O)N([11CH3])C1=O` (centres unmarked) [[^11C]mephobarbital], the “Peak brain activity uptake (SUV)” value in data set [2] (scan 1 (before tariquidar), about 1 min after iv injection, n = 3) turned out to be 3.1±0.2 SUV. The “brain-to-blood AUC0-60 ratio” value in data set [2] (scan 1 (before tariquidar), n = 3) stood at 2.0±0.5; in [2] (scan 2 (after tariquidar 15 mg/kg iv), n = 3), 2.4±0.3. In addition, the “brain-to-blood AUC0-60 ratio in scan 1 as compared to (R)-[11C]verapamil” value in data set [2] (scan 1, Supplementary Fig. S1) was “two times higher”. Moreover, the “Blood activity concentrations (SUV), comparison of groups and scans” value in data set [3] (25 and 60 min, wild-type and Mdr1a/b(-/-) mice, scan 1 and 2, three comparisons excepted (p < 0.05)) is recorded as “similar”. Besides, in [3] (scan 1 and scan 2, respectively, n = 3 each), the “Brain AUC0-60, wild-type versus Mdr1a/b(-/-) mice” value was “not significantly different”. In addition, the “Brain AUC0-60, scan 2 relative to scan 1” value in data set [3] (wild-type mice, tariquidar 15 mg/kg, p = 0.013) is on record as “significantly decreased”. Besides, the “fraction unbound in plasma” value in [4] was 0.21±0.05. For the same molecule, the “total activity in brain in the form of unchanged parent” value in data set [5] (rat brain tissue extracts, n = 5) was 96±6%. In addition, in [5] (rat plasma), the “total activity in plasma as unchanged parent” value is recorded as > 85%. In addition, the “Brain uptake, untreated versus MK571 pretreated mice” value in [6] was “did neither differ”. In addition, in data set [7], the “Brain uptake, wild-type versus Mrp1(-/-) mice” value is “did neither differ”.

For `COc1cc2c(cc1OC)CN(CCc1ccc(NC(=O)c3cc(OC)c(OC)cc3NC(=O)c3cnc4ccccc4c3)cc1)CC2` [tariquidar], the “inhibition of Pgp at the BBB” value in [8] is reported as “completely inhibit Pgp”.

In the case of `CCC1(c2ccccc2)C(=O)NC(=O)NC1=O` [phenobarbital], the “inhibition of MDR1 transport by tariquidar” value on human MDR1 (Pgp) [9] was 54%.

The record behind these values is article PMC3778256 (Epilepsy research, 2012).
